Experimental data as given in ChEMBL document CHEMBL3244090, “Combined high oxytocic with negligible antidiuretic and pressor activities in multisubstituted oxytocins” (J Med Chem, 1977).
*1 amine or outer side, *2 acyl side, *3 side chain or, on linkers, in order; H or OH if unused. Where a SMILES comes first, the peptide text is derived from it. Bridges are numbered along the chain shown (N, C = ends). X1 = O=C([C@H](O)CS[*:2])[*:1]

Legend:
[1] = Oxytocic potency in rat uterus; assay type: functional
Procedure, shortened: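 Isolated uterine horns from rats in natural estrus. The standard was given repeatedly until reproducible values were obtained. After the preparation was exposed to an analogue, several further doses of standard were needed before the standard's potency became consistent between analogue injections.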

Gallus gallus = assay: Vasodepressor activity in conscious chicken; assay type: ADME, organism-based; conditions: in vivo
Procedure, shortened: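 Vasodepressor assay run in conscious chickens.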

Rattus norvegicus [2] = assay: Antidiuretic activity in iv dosed rat; assay type: ADME, organism-based, Urine; conditions: in vivo
Procedure, shortened: (§1)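 Pressor and antidiuretic assays run in anesthetized male rats.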

[3] = Ratio of oxytocic potency to antidiuretic activity in rat; parameters: species or system Urine
Rattus norvegicus [4] = species on record: Rattus norvegicus; assay: Vasopressor activity in rat; assay type: ADME, organism-based; conditions: in vivo; procedure, shortened: as §1

| Compound | Activity (Gallus gallus) [U/mg] | Activity (Rattus norvegicus [2]) [U/mg] | Activity (Rattus norvegicus [4]) [U/mg] | Activity [1] [U/mg] | Ratio [3] |
| --- | --- | --- | --- | --- | --- |
| CC[C@H](C)[C@@H]1NC(=O)[C@H](Cc2ccc(O)cc2)NC(=O)[C@H](O)CSSC[C@@H](C(=O)NCC(=O)N[C@@H](CC(C)C)C(=O)NCC(N)=O)NC(=O)[C@H](CC(N)=O)NC(=O)[C@H]([C@@H](C)O)NC1=O (YITNCGLG-NH2; linker N-5 via X1) | 50 | 0.048 |  | 337 | 7000 |
| CC[C@H](C)[C@@H]1NC(=O)[C@H](Cc2ccc(O)cc2)NC(=O)[C@H](O)CSSC[C@@H](C(=O)N2CCC[C@H]2C(=O)N[C@@H](CC(C)C)C(=O)NCC(N)=O)NC(=O)[C@H](CC(N)=O)NC(=O)[C@H](CCC(N)=O)NC1=O (YIQNCPLG-NH2; linker N-5 via X1) | 1778 | 16.6 | 14.7 | 1275 | 40 |
| CC[C@H](C)[C@@H]1NC(=O)[C@H](Cc2ccc(O)cc2)NC(=O)[C@@H](N)CSSC[C@@H](C(=O)NCC(=O)N[C@@H](CC(C)C)C(=O)NCC(N)=O)NC(=O)[C@H](CC(N)=O)NC(=O)[C@H](CCC(N)=O)NC1=O (H-CYIQNCGLG-NH2; disulfide 1-6) | 224 | 0.01 | 0.3 | 65 | 6500 |

Now from value to compound, other results behind:

| Activity (Gallus gallus) [U/mg] | Activity (Rattus norvegicus [2]) [U/mg] | Activity (Rattus norvegicus [4]) [U/mg] | Compound | Activity [1] [U/mg] | Ratio [3] |
| --- | --- | --- | --- | --- | --- |
| 507 | 2.7 | 3.1 | CC[C@H](C)[C@@H]1NC(=O)[C@H](Cc2ccc(O)cc2)NC(=O)[C@@H](N)CSSC[C@@H](C(=O)N2CCC[C@H]2C(=O)N[C@@H](CC(C)C)C(=O)NCC(N)=O)NC(=O)[C@H](CC(N)=O)NC(=O)[C@H](CCC(N)=O)NC1=O [OXYTOCIN] | 546 | 200 |
| 1480 | 1.8 | 0.43 | CC[C@H](C)[C@@H]1NC(=O)[C@H](Cc2ccc(O)cc2)NC(=O)[C@@H](N)CSSC[C@@H](C(=O)N2CCC[C@H]2C(=O)N[C@@H](CC(C)C)C(=O)NCC(N)=O)NC(=O)[C@H](CC(N)=O)NC(=O)[C@H]([C@@H](C)O)NC1=O (H-CYITNCPLG-NH2; disulfide 1-6) | 923 | 500 |
| 8.6 | 0.001 |  | CC[C@H](C)[C@@H]1NC(=O)[C@H](Cc2ccc(O)cc2)NC(=O)[C@@H](N)CSSC[C@@H](C(=O)NCC(=O)N[C@@H](CC(C)C)C(=O)NCC(N)=O)NC(=O)[C@H](CC(N)=O)NC(=O)[C@H]([C@@H](C)O)NC1=O (H-CYITNCGLG-NH2; disulfide 1-6) | 175 | 135000 |
